Columns and labels:
[1] = system: Human immunodeficiency virus 1; test: Antiviral activity against 0.06 MOI Human immunodeficiency virus 1 IIIB infected in C8166 cells assessed as reduction in virus-induced cytopathic effect after 3 days by syncytium reduction assay; format: functional, organism-based; conditions: C8166, 72 h
Outline: (§1)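 C8166 cells (4 × 10^5/mL) infected at MOI 0.06 in presence of serial compound dilutions; AZT as drug control. Cultured 3 days at 37 °C, syncytia (multinucleated giant cells) counted under inverted microscope; EC50 = concentration blocking syncytium formation by 50%. Mean of at least two separate experiments.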

[2] = system: Human immunodeficiency virus 1; test: Antiviral activity against 0.06 MOI Human immunodeficiency virus 1 IIIB A17 harboring reverse transcriptase K103N and Y181C double mutant infected in C8166 cells assessed as reduction in virus-induced cytopathic effect after 3 days by syncytium reduction assay; format: functional, organism-based; conditions: Human immunodeficiency virus 1, IIIB A17, C8166, 72 h
Outline: as §1, with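 “infected with HIV-1 IIIB A17 (K103N+Y181C)” for “infected”, “graded” for “serial”, “concentrations;” for “dilutions;”, “AZT” for “AZT as”, “as” for “=”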

[3] = system: Human immunodeficiency virus 2; test: Antiviral activity against Human immunodeficiency virus 2 ROD infected in C8166 cells assessed as reduction in virus-induced cytopathic effect after 3 days by syncytium reduction assay; format: functional, organism-based; conditions: Human immunodeficiency virus 2, ISOLATE ROD, C8166, 72 h; outline: as §1
[4] = Cytotoxicity against human C8166 cells by MTT assay; format: cell-based
Outline: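 MTT colorimetric assay on C8166 cells, absorbance read at 570/630 nm; CC50 (concentration reducing viable cells by 50%) taken from dose-response curve. Mean of at least two separate experiments.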

[5] = Selectivity index, ratio of CC50 for human C8166 cells to EC50 for wild type HIV1 IIIB infected in C8166 cells; format: toxicity, cell-based; conditions: read-out: Ratio CC50/EC50
Outline: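 SI computed as CC50 (MTT, C8166 cells) divided by EC50 against HIV-1 IIIB from syncytium reduction in C8166 cells at MOI 0.06, 3 days at 37 °C.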

Structure (SMILES)	EC50 [1]	EC50 [2]	EC50 [3]	CC50 [4]	selectivity ratio [5]
Cc1cc(S(N)(=O)=O)ccc1NC(=O)COc1ccc(F)cc1Oc1cccc2ccccc12	0.137 µM	1.68 µM	17 µM	33.1 µM	240
Cc1cc(S(N)(=O)=O)ccc1NC(=O)COc1ccc(F)cc1Oc1ccc2ccccc2c1	0.0455 µM	3.29 µM	96.6 µM	68.5 µM	1510
Cc1cc(S(N)(=O)=O)ccc1NC(=O)COc1ccc(Cl)cc1Oc1ccc2ccccc2c1	0.0791 µM	1.79 µM	27.3 µM	119 µM	1500
Cc1cc(S(N)(=O)=O)ccc1NC(=O)COc1ccc(Cl)cc1Oc1ccc2cc(Br)ccc2c1	0.244 µM	2.49 µM	20 µM	31.3 µM	128
Cc1cc(S(N)(=O)=O)ccc1NC(=O)COc1ccc(Cl)cc1Oc1ccc2ccccc2c1Cl	0.169 µM	1.73 µM	13.3 µM	40.7 µM	241
Cc1cc(S(N)(=O)=O)ccc1NC(=O)COc1ccc(Cl)cc1Oc1ccc2ccccc2c1Br	0.0879 µM	1.34 µM	137 µM	48.1 µM	547
Cc1cc(S(N)(=O)=O)ccc1NC(=O)COc1ccc(F)cc1Oc1cc2ccccc2cc1C	0.14 µM	1.09 µM	126 µM	66.9 µM	476
Cc1cc(S(N)(=O)=O)ccc1NC(=O)COc1ccc(F)cc1Oc1ccc2cc(Br)ccc2c1	0.181 µM	1.77 µM	96 µM	> 358 µM	> 1970
Cc1cc(S(N)(=O)=O)ccc1NC(=O)COc1ccc(F)cc1Oc1ccc2ccccc2c1C	0.183 µM	1.15 µM	26.4 µM	56.1 µM	306
Cc1cc(S(N)(=O)=O)ccc1NC(=O)COc1ccc(F)cc1Oc1ccc2ccccc2c1Br	0.0858 µM	1.59 µM	6.17 µM	39.5 µM	460
Cc1cc(S(N)(=O)=O)ccc1NC(=O)COc1ccc(F)cc1Oc1ccc2cc(C#N)ccc2c1	0.0388 µM	1.02 µM	166 µM	> 396 µM	> 10200
Cc1cc(S(N)(=O)=O)ccc1NC(=O)COc1ccc(F)cc1Oc1ccc2ccccc2c1Cl	0.186 µM	3.09 µM	136 µM	47.1 µM	254
Cc1cc(S(N)(=O)=O)ccc1NC(=O)COc1ccc(F)cc1Oc1ccc2cc(Br)ccc2c1Cl	0.1 µM	1.2 µM	11.5 µM	195 µM	1950
Cc1cc(S(N)(=O)=O)ccc1NC(=O)COc1ccc(Cl)cc1Oc1ccc2cc(C#N)ccc2c1	0.117 µM	2.33 µM	> 383 µM	> 383 µM	> 3290
Cc1cc(S(N)(=O)=O)ccc1NC(=O)COc1ccc(F)cc1Oc1ccc2cc(C#N)ccc2c1Br	0.0046 µM	0.82 µM	4.4 µM	35.3 µM	7670
Cc1cc(S(N)(=O)=O)ccc1NC(=O)COc1ccc(F)cc1Oc1ccc2cc(C#N)ccc2c1Cl	0.00472 µM	0.54 µM	235 µM	39.7 µM	8410
Cc1cc(S(N)(=O)=O)ccc1NC(=O)COc1ccc(F)cc1Oc1c(C)cc2ccccc2c1Cl	0.198 µM	1.39 µM	18.8 µM	55.6 µM	280
Cc1cc(S(N)(=O)=O)ccc1NC(=O)COc1ccc(F)cc1Oc1ccc2cccc(F)c2c1	0.0924 µM	1.45 µM	66.3 µM	171 µM	1850
Cc1cc(S(N)(=O)=O)ccc1NC(=O)COc1ccc(Cl)cc1Oc1c(C)cc2ccccc2c1Cl	0.0731 µM	1.07 µM	3 µM	42.6 µM	583
Cc1cc(S(N)(=O)=O)ccc1NC(=O)COc1ccc(Cl)cc1Oc1cc2ccccc2cc1C	0.0584 µM	0.76 µM	20.7 µM	76.7 µM	1310
Cc1cc(S(N)(=O)=O)ccc1NC(=O)COc1ccc(Cl)cc1C(=O)c1cc(Cl)cc(C#N)c1	0.00068 µM	0.00138 µM	2.18 µM	> 386 µM	> 567000
Cc1cn([C@H]2C[C@H](N=[N+]=[N-])[C@@H](CO)O2)c(=O)[nH]c1=O [ZIDOVUDINE]	0.0106 µM	0.00812 µM	0.129 µM	5600 µM	529000
